Results from ChEMBL document CHEMBL1140999, “Succinyl hydroxamates as potent and selective non-peptidic inhibitors of procollagen C-proteinase: design, synthesis, and evaluation as topically applied, dermal anti-scarring agents” (Bioorg Med Chem Lett, 2008).
Converted amounts (≈) assume the structure as drawn. Values belong to the compound of their own block, whether it stands above or below them.

Tests used:
[1] = biological target: T1, Bone morphogenetic protein 1 (Homo sapiens, UniProt P13497); test: Inhibition of human procollagen C-proteinase expressed in CHO cells by fluorescence assay; assay type: cell-based
T1 sequence (P13497 whole entry): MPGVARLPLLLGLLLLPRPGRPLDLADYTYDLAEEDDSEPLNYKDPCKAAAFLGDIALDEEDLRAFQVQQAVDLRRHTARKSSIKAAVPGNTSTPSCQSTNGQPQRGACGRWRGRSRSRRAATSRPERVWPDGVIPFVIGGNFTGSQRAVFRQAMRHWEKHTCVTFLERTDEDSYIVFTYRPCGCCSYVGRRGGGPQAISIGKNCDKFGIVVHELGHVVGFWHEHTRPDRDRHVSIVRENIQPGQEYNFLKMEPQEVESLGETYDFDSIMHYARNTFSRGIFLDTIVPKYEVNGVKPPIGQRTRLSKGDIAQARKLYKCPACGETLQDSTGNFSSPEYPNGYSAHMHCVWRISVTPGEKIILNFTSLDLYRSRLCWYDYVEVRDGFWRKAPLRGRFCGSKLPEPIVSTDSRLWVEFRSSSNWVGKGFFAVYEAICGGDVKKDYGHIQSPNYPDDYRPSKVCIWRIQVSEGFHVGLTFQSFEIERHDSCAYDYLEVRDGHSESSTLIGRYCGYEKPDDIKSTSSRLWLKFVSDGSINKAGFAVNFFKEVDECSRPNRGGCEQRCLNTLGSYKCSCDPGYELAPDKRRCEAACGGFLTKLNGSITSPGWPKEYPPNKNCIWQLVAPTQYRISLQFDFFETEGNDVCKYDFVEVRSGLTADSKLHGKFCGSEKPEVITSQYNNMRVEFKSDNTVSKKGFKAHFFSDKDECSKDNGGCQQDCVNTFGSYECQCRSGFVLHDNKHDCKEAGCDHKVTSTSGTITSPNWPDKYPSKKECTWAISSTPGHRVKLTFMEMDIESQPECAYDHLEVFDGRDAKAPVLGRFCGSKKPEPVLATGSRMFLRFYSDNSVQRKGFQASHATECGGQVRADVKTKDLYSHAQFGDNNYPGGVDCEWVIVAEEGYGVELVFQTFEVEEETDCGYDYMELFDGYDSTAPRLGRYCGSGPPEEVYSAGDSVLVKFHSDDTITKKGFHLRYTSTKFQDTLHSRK

[2] = Lipophilicity, log D at pH 7.4; assay type: physicochemical; details: buffer
[3] = Aqueous solubility in phosphate-buffered saline at pH 7.4 by HPLC; assay type: physicochemical
[4] = biological target: T1, Bone morphogenetic protein 1; test: Inhibition of human procollagen C-proteinase assessed as [3H]procollagen turnover by scintillation counting
Stromelysin-1 = Stromelysin-1 (Homo sapiens, UniProt P08254); test: Inhibition of human MMP3 by fluorescence assay
Fibroblast [5] = test: Reduction in collagen deposition in human fibroblasts at 10 uM after 8 days by HPLC; assay type: functional; parameters: scale not given: the % may be the effect or the level left
Zone of skin [6] = test: Effect on transepidermal penetration in human cadaver skin assessed as TED flux after 24 hrs by LC-MS/MS analysis using [14C]mannitol as receptor fluid; assay type: functional
Method in brief: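 Human cadaver stratum corneum was mounted in a Franz diffusion cell and exposed for 24 h to a solution in 50% aqueous propylene glycol (pH 6.8). Compound reaching the receptor chamber was measured and a flux rate was calculated. Reported as mean ± SEM, n = 6–10.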

[7] = Dissociation constant, pKa of the compound; assay type: physicochemical
Fibroblast [8] = test: Reduction in collagen deposition in human fibroblasts after 8 days by HPLC; assay type: functional, cell-based
[9] = Saturated solubility in propylene glycol-citrate buffer-ethanol; assay type: physicochemical
Zone of skin [10] = test: Effect on transepidermal penetration in human cadaver skin assessed as TED flux after 24 hrs by LC-MS/MS analysis using [14C]mannitol as receptor fluid in presence of propylene glycol-citrate buffer-ethanol; assay type: functional
Method in brief: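 Human cadaver stratum corneum was mounted in a Franz diffusion cell and exposed for 24 h to a solution in propylene glycol–citrate buffer–ethanol (20:30:50). Receptor-chamber concentration was used to calculate TED flux.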

[11] = biological target: 3',5'-cyclic-AMP phosphodiesterase 4A (Homo sapiens, UniProt P27815); test: Inhibition of PDE4A
[12] = biological target: 3',5'-cyclic-AMP phosphodiesterase 4B (Homo sapiens, UniProt Q07343); test: Inhibition of PDE4B
[13] = biological target: 3',5'-cyclic-AMP phosphodiesterase 4C (Homo sapiens, UniProt Q08493); test: Inhibition of PDE4C
[14] = biological target: 3',5'-cyclic-AMP phosphodiesterase 4D (Homo sapiens, UniProt Q08499); test: Inhibition of PDE4D
[15] = Metabolic stability in human liver microsomes assessed as half life; assay type: ADME, Microsome
[16] = Metabolic stability in dog liver microsomes assessed as half life; assay type: ADME, Canis lupus familiaris, Microsome
[17] = Metabolic stability in rat liver microsomes assessed as half life; assay type: ADME, Microsome
[18] = Elimination half life in rat at 2 mg/kg, iv administered as single dose; assay type: ADME, organism-based; parameters: dose 2 mg/kg, route intravenous; details: in vivo, read-out: beta t1/2 (converted)
Method in brief: (§1)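 Male rats (n = 2) received a single intravenous dose of 2 mg/kg. Plasma sampling gave half-life, clearance and volume of distribution. Concentrations were also followed after dosing against the assay's limit of quantification.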

[19] = Plasma clearance in rat at 2 mg/kg, iv administered as single dose; assay type: ADME, organism-based; parameters: dose 2 mg/kg, route intravenous; method in brief: as §1
[20] = Volume of distribution in rat at 2 mg/kg, iv administered as single dose; assay type: ADME, organism-based; parameters: dose 2 mg/kg, route intravenous; details: in vivo; method in brief: as §1
[21] = Elimination half life in dog at 0.5 mg/kg, iv administered as single dose; assay type: ADME, organism-based, Canis lupus familiaris; parameters: dose 0.5 mg/kg, route intravenous; details: in vivo, read-out: beta t1/2 (converted)
Method in brief: (§2)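 Male dogs (n = 2) received a single intravenous dose of 0.5 mg/kg or a single oral dose of 2 mg/kg. Plasma concentrations were used to derive half-life, clearance, volume of distribution, Cmax, Tmax and oral bioavailability.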

[22] = Plasma clearance in dog at 0.5 mg/kg, iv administered as single dose; assay type: ADME, organism-based, Canis lupus familiaris; parameters: dose 0.5 mg/kg, route intravenous; method in brief: as §2
[23] = Volume of distribution in dog at 0.5 mg/kg, iv administered as single dose; assay type: ADME, organism-based, Canis lupus familiaris; parameters: dose 0.5 mg/kg, route intravenous; details: in vivo; method in brief: as §2
[24] = Cmax in dog at 2 mg/kg, po administered as single dose; assay type: ADME, organism-based, Canis lupus familiaris; parameters: dose 2 mg/kg, route oral; details: in vivo; method in brief: as §2
[25] = Tmax in dog at 2 mg/kg, po administered as single dose; assay type: ADME, organism-based, Canis lupus familiaris; parameters: dose 2 mg/kg, route oral; details: in vivo; method in brief: as §2
[26] = Oral bioavailability in dog at 2 mg/kg administered as single dose; assay type: ADME, organism-based, Canis lupus familiaris; details: in vivo; method in brief: as §2
[27] = Plasma concentration in rat at 2 mg/kg, iv administered as single dose after 2 hrs; assay type: ADME, organism-based; parameters: dose 2 mg/kg, route intravenous; method in brief: as §1
[28] = Drug level in pig skin assessed as steady state concentration at 0.9 mg/ml in 50% aqueous propylene glycol administered tropically after 24 hrs; assay type: ADME, tissue-based, Sus scrofa, Zone of skin; details: topical or ocular, read-out: Drug uptake
Method in brief: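 Applied topically to intact pig skin as a 0.9 mg/ml solution in 50% aqueous propylene glycol. Tissue level was measured in the upper dermis as the steady-state concentration at 24 h.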

Chain of 3',5'-cyclic-AMP phosphodiesterase 4B (Q07343 whole entry): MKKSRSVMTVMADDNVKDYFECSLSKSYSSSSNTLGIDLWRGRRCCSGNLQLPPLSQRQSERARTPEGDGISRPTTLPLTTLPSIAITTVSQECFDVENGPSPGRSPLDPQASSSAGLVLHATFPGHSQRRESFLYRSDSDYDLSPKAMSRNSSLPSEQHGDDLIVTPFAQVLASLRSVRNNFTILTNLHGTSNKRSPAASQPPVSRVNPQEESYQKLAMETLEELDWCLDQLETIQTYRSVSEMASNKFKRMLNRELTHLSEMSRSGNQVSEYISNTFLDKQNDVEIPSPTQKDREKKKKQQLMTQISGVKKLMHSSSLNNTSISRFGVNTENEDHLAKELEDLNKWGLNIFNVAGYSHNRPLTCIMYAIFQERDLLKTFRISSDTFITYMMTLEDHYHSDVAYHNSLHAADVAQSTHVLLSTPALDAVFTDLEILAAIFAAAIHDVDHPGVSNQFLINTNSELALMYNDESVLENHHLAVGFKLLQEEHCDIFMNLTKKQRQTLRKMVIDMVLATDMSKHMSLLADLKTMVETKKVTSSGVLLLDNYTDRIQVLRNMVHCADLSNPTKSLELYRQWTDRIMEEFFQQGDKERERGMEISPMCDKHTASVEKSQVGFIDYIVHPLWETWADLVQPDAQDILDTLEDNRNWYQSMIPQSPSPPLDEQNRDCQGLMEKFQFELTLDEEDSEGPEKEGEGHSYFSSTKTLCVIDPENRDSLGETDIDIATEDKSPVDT
Chain of Stromelysin-1 (P08254 whole entry): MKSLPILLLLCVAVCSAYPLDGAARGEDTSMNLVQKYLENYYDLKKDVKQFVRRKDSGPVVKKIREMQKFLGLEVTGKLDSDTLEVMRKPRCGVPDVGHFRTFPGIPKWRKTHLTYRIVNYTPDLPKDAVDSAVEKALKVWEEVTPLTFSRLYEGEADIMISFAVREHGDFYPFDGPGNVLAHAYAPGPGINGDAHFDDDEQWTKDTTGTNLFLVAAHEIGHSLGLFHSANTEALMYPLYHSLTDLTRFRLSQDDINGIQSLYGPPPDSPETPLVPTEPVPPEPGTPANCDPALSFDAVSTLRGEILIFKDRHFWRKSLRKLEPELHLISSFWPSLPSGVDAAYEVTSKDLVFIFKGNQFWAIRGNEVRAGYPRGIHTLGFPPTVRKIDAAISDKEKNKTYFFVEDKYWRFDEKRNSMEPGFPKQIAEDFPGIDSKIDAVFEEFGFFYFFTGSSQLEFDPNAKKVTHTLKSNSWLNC
Chain of 3',5'-cyclic-AMP phosphodiesterase 4D (Q08499 whole entry): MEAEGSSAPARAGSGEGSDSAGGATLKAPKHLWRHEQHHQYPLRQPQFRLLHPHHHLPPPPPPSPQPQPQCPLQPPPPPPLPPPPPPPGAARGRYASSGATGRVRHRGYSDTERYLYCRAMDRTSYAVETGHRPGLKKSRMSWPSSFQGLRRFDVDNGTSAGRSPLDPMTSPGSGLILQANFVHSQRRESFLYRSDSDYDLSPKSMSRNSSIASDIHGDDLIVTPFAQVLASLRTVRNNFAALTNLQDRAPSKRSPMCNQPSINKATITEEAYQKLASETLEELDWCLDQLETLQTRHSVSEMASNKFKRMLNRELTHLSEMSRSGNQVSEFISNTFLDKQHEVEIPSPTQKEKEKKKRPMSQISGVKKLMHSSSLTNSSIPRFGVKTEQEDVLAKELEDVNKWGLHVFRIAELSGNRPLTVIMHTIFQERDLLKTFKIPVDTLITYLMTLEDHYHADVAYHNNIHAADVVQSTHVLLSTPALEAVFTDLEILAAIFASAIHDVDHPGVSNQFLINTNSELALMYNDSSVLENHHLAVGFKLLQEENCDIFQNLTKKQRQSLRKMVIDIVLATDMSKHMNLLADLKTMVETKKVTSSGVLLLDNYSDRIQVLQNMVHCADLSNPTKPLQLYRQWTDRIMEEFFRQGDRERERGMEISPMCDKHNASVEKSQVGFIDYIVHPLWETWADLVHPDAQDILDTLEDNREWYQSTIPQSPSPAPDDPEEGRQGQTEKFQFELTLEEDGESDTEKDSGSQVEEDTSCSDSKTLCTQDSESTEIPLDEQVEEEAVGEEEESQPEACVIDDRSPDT
Chain of 3',5'-cyclic-AMP phosphodiesterase 4A (P27815 whole entry): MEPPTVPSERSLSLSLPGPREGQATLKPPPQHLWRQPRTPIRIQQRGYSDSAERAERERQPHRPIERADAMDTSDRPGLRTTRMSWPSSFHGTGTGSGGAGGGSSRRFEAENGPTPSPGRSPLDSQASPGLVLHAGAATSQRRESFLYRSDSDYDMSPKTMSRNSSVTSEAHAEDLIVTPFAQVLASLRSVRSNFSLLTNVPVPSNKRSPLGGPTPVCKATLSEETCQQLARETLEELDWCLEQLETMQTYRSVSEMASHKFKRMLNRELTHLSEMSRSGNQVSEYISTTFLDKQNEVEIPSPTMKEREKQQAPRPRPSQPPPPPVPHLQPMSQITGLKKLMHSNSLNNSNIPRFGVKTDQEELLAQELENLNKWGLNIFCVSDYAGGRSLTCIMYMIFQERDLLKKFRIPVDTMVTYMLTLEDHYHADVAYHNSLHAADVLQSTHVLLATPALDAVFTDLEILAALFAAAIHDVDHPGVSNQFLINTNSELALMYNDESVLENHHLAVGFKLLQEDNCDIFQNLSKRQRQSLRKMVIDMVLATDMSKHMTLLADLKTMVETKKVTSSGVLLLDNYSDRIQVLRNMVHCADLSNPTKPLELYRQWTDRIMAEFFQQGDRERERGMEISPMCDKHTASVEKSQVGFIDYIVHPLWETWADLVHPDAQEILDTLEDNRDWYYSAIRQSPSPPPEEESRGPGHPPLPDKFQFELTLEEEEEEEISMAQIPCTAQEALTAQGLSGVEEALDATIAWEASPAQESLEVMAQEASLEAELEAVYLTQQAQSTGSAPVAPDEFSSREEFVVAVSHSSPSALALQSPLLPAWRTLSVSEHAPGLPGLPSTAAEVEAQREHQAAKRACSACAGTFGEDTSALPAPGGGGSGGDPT
Chain of 3',5'-cyclic-AMP phosphodiesterase 4C (Q08493 whole entry): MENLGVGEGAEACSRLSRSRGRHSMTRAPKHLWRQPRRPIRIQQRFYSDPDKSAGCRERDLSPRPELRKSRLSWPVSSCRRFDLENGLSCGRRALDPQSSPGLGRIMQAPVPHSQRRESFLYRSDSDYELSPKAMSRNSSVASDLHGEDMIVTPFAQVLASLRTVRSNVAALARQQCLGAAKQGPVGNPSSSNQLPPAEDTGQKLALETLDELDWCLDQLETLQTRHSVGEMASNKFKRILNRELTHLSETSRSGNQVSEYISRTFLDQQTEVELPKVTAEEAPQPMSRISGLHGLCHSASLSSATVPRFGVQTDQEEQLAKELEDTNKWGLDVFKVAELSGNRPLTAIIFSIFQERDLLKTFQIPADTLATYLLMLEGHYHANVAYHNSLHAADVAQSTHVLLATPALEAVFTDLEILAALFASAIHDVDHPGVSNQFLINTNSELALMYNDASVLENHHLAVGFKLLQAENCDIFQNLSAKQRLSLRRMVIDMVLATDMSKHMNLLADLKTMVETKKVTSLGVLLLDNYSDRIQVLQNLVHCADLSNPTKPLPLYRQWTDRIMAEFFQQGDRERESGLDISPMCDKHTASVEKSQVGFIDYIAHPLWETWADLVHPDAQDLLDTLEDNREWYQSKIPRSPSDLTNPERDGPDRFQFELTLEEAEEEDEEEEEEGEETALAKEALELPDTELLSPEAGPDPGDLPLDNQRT

IC50 [1]: 45 nM
Compound: CN(C)C(=O)c1coc([C@H](CCCC2CCCCC2)CC(=O)NO)n1

IC50 [1]: 25 nM
Compound: O=C(C[C@@H](CCCC1CCCCC1)c1nc(C(=O)N2CCOCC2)no1)NO

IC50 [1]: > 2000 nM
Compound: NC(=O)c1noc([C@@H](CCCC2CCCCC2)CC(=O)NO)n1

IC50 [1]: 40 nM
Compound: CN(Cc1ccccn1)C(=O)c1noc([C@H](CCCC2CCCCC2)CC(=O)NO)n1

IC50 [1]: 73 nM
Compound: NC(=O)c1coc([C@H](CCCC2CCCCC2)CC(=O)NO)n1

IC50 [1]: 65 nM
Compound: CN(Cc1ccccc1)C(=O)c1noc([C@H](CCCC2CCCCC2)CC(=O)NO)n1

logD [2]: 2.6 | pKa [7]: 9 | solubility [3]: 35 µg/mL (≈ 108 µM) | IC50 [4]: 26 nM | solubility thermodynamic [9]: 13800 µg/mL (≈ 42500 µM) | IC50 [11]: 1800 nM | IC50 [12]: 1500 nM | IC50 [13]: 2400 nM | IC50 [14]: 900 nM | half-life [15]: 19 min | half-life [16]: 9 min | half-life [17]: < 2 min | half-life [18]: 48 min | clearance [19]: 157 mL/min/kg | Vd [20]: 12 L/kg | half-life [21]: 90 min | clearance [22]: 35 mL/min/kg | Vd [23]: 4.6 L/kg | Cmax [24]: 110 ng/mL | Tmax [25]: 30 min | bioavailability [26]: 13% | concentration at 2 h [27]: < 100 ng/mL | concentration at 24 h [28]: 10 µM
Compound: NC(=O)c1noc([C@H](CCCC2CCCCC2)CC(=O)NO)n1
Activity (Fibroblast [5]): 76% | Activity (Fibroblast [8]): Dose-dependent effect | IC50 (Fibroblast [8]; 192 h): 2100 nM | TED (Zone of skin [6]): 0.3 microg/cm2/h | TED (Zone of skin [10]): 1.59 microg/cm2/h

IC50 [1]: 33 nM
Compound: O=C(C[C@@H](CCCC1CCCCC1)c1nc(C(=O)NCC2CC2)no1)NO

Further lines, the compound ahead of its results:

Compound: O=C(C[C@@H](CCCC1CCCCC1)c1nc(C(=O)N2CCCCC2)no1)NO
IC50 [1]: 26 nM

Compound: CN(C)C(=O)c1noc([C@H](CCCC2CCCCC2)CC(=O)NO)n1
IC50 [1]: 10 nM | logD [2]: 3.6 | solubility [3]: 900 µg/mL (≈ 2550 µM) | IC50 [4]: 9.3 nM | IC50 (Stromelysin-1): 28000 nM | Activity (Fibroblast [5]): 67% | TED (Zone of skin [6]): 2.6 microg/cm2/h

Compound: O=C(C[C@@H](CCCC1CCCCC1)c1nc(C(=O)NCc2ccccn2)no1)NO
IC50 [1]: 37 nM

Compound: O=C(O)CNC(=O)c1noc([C@H](CCCC2CCCCC2)CC(=O)NO)n1
IC50 [1]: 21 nM

Compound: Cc1oc([C@H](CCCC2CCCCC2)CC(=O)NO)nc1C(N)=O
IC50 [1]: 17 nM

Compound: CC(C)NC(=O)c1noc([C@H](CCCC2CCCCC2)CC(=O)NO)n1
IC50 [1]: 21 nM

Compound: O=C(C[C@@H](CCCC1CCCCC1)c1nc(C(=O)NCc2ccccc2)no1)NO
IC50 [1]: 57 nM

Compound: O=C(C[C@@H](CCCC1CCCCC1)c1nc(C(=O)N2CCCC2)no1)NO
IC50 [1]: 43 nM

Compound: CNC(=O)c1noc([C@H](CCCC2CCCCC2)CC(=O)NO)n1
IC50 [1]: 28 nM

Compound: CN1CCN(C(=O)c2noc([C@H](CCCC3CCCCC3)CC(=O)NO)n2)CC1
IC50 [1]: 54 nM

Compound: Cc1oc([C@H](CCCC2CCCCC2)CC(=O)NO)nc1C(=O)N(C)C
IC50 [1]: 17 nM

Compound: CCCNC(=O)c1noc([C@H](CCCC2CCCCC2)CC(=O)NO)n1
IC50 [1]: 32 nM
